≈ marks a conversion by molar mass, not a printed value.
System: KB
Experiment: Cytotoxicity against human KB cells after 72 hrs
Type: functional
Details: read-out: ED50 (the source's name)
How it was run: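 KB cells kept in MEM with 5% fetal calf serum; assay run largely per NCI guidelines in 24-well plates in a CO₂ incubator. Cells assayed after 72 h by a literature procedure. ED₅₀ estimated from semi-log plots of sample concentration (μg/ml) against percent viable cells; three determinations.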

Row | Compound | EC50 [µg/mL]
1 | COC(=O)c1cc(O)c(OC)c(O)c1 | 8.62 (≈ 43.5 µM)
2 | COc1cc(O)c(-c2oc3cc(OC)c(OC)c(O)c3c(=O)c2OC)cc1OC [BRICKELLIN] | > 25
3 | COc1cc(-c2oc3cc(OC)c(OC)c(O)c3c(=O)c2OC)ccc1O [CHRYSOSPLENOL B] | 7.42 (≈ 19.8 µM)
4 | COc1cc(-c2oc3cc(OC)c(O)c(O)c3c(=O)c2OC)ccc1O [CHRYSOSPLENOL C] | 11.2 (≈ 31.1 µM)
5 | COc1cc2oc(-c3ccc(O)c(O)c3)c(OC)c(=O)c2c(O)c1OC [CHRYSOSPLENOL D] | 13.9 (≈ 38.7 µM)
6 | COc1cc(O)c2c(=O)c(OC)c(-c3cc(OC)c(OC)cc3O)oc2c1 [CHRYSOSPLENOL E] | > 25
7 | COc1cc(O)c2c(=O)c(OC)c(-c3cc(OC)c(O)cc3O)oc2c1 [CHRYSOSPLENOL F] | > 25
8 | COc1cc(O)c2c(=O)c(OC)c(-c3cc(O)c(OC)cc3OC)oc2c1 [CHRYSOSPLENOL G] | 8.61 (≈ 23 µM)
9 | COc1cc(O)c2c(=O)c(OC)c(-c3cc(O)c(OC)cc3O)oc2c1 [OXYAYANIN A] | 1.99 (≈ 5.52 µM)
10 | COc1cc(O)c2c(=O)c(OC)c(-c3ccc(OC)c(OC)c3)oc2c1 [RETUSIN] | > 25

Source: ChEMBL document CHEMBL1158964, “Isolation and cytotoxicity of two new flavonoids from Chrysosplenium grayanum and related flavonols” (1991)
